# Assay results as given in ChEMBL document CHEMBL1132299, “Phosphinic pseudo-tripeptides as potent inhibitors of matrix metalloproteinases: a structure-activity study” (J Med Chem, 1999).
# pKi: −log10 of the molar value.
# Experiments:
# [1] = molecular target: T1, Stromelysin-3 (Mus musculus, UniProt Q02853); assay: Binding affinity against matrix metalloprotease-11.
# T1 sequence (Q02853 whole entry): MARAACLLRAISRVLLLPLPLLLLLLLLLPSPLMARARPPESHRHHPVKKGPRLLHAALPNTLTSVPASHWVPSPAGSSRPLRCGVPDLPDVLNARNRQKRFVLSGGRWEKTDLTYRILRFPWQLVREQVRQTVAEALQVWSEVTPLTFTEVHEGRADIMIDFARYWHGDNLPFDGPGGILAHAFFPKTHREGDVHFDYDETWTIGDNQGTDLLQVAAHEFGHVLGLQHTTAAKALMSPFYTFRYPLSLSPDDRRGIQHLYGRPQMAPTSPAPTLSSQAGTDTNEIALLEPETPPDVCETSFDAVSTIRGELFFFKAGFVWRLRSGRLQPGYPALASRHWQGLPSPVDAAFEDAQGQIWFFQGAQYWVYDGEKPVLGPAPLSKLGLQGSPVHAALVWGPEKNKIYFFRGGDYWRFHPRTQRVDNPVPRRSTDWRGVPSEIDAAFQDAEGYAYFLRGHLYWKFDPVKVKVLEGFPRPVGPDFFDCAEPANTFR
# Procedure, shortened: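 Mouse MMP-11 catalytic domain from E. coli BL21 DE3 pLysS, assayed in stirred quartz cuvettes in 50 mM Tris/HCl pH 6.8, 10 mM CaCl2 at 25 °C. Substrate was Mca-Pro-Leu-Ala-Cys(OMeBn)-Trp-Ala-Arg-Dpa-NH2 (Km 0.2 µM), with fluorescence read-out. Percent inhibition was measured in triplicate at five concentrations (20–80% range), and Ki was derived by the Horovitz–Levitski method.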
# [2] = molecular target: T2, Interstitial collagenase (Homo sapiens, UniProt P03956); assay: Inhibition of matrix metalloprotease-1
# T2 sequence (P03956 whole entry): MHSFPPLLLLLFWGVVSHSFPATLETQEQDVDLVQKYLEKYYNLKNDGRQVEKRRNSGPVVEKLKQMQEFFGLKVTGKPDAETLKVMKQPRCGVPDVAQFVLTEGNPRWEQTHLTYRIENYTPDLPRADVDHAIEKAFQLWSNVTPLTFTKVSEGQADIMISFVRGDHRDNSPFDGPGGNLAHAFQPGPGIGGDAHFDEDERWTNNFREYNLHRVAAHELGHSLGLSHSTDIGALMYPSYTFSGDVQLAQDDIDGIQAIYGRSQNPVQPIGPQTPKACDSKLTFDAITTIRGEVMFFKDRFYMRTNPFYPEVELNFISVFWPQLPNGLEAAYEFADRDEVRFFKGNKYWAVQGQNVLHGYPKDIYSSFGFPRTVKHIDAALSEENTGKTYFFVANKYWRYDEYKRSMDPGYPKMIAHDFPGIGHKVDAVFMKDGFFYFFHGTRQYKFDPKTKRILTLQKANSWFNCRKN
# Procedure, shortened: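 Human full-length pro-MMP-1 was expressed in NSO myeloma cells and activated just before use with trypsin (10 µg/mL, 25 min, 25 °C), then BPTI (100 µg/mL). Assay: 50 mM Tris/HCl pH 6.8, 10 mM CaCl2, 25 °C, 0.2–5 nM enzyme, 6 µM Mca-Pro-Leu-Gly-Leu-Dpa-Ala-Arg-NH2, fluorescence 340/400 nm over 30 min. Km 100 µM. Triplicate inhibition at five concentrations (20–80% range) gave Ki by the Horovitz–Levitski method.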
# [3] = molecular target: T3, Matrilysin (Homo sapiens, UniProt P09237); assay: Inhibition of Matrix metalloprotease-7 Matrilysin
# T3 sequence (P09237 whole entry): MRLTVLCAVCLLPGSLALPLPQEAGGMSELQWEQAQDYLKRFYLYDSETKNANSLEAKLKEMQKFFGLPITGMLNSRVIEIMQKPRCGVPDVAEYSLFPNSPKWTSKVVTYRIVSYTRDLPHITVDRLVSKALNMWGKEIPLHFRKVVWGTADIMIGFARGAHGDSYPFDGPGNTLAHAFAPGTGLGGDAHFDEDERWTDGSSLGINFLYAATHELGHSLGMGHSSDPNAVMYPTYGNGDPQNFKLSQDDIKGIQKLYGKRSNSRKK
# Procedure, shortened: (§1)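 Catalytic domains of human MMP-14 and MMP-7 were expressed in E. coli BL21 DE3 pLysS. Buffer 50 mM Tris/HCl pH 6.8, 10 mM CaCl2, 25 °C; 0.2–5 nM enzyme; 6 µM Mca-Pro-Leu-Gly-Leu-Dpa-Ala-Arg-NH2 read by fluorescence (ex 340, em 400 nm) for 30 min. Km: MMP-14 21, MMP-7 67 µM. Five inhibitor concentrations in triplicate; Ki by Horovitz–Levitski method.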
# [4] = molecular target: Neutrophil collagenase (Homo sapiens, UniProt P22894); assay: Inhibition of matrix metalloprotease-8
# Procedure, shortened: (§2)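 Full-length human pro-MMP-2, -9 and -8 were expressed in NSO myeloma cells and activated with 4-aminophenylmercuric acetate just before use. Run at 25 °C in 50 mM Tris/HCl pH 6.8, 10 mM CaCl2, with 0.2–5 nM enzyme and 6 µM Mca-Pro-Leu-Gly-Leu-Dpa-Ala-Arg-NH2; fluorescence 340/400 nm, 30 min. Km: MMP-2 49, MMP-9 14, MMP-8 61 µM. Triplicate, five inhibitor levels; Ki by Horovitz–Levitski.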
# [5] = molecular target: Matrix metalloproteinase-9 (Homo sapiens, UniProt P14780); assay: Binding affinity against matrix metalloprotease-9 (gelatinase-B).; procedure, shortened: as §2
# [6] = molecular target: 72 kDa type IV collagenase (Homo sapiens, UniProt P08253); assay: Binding affinity against matrix metalloprotease-2 (gelatinase-A).; procedure, shortened: as §2
# [7] = molecular target: Matrix metalloproteinase-14 (Homo sapiens, UniProt P50281); assay: Binding affinity against matrix metalloprotease-14 MTI-MMP.; procedure, shortened: as §1
# Matrix metalloproteinase-9, sequence (P14780 whole entry): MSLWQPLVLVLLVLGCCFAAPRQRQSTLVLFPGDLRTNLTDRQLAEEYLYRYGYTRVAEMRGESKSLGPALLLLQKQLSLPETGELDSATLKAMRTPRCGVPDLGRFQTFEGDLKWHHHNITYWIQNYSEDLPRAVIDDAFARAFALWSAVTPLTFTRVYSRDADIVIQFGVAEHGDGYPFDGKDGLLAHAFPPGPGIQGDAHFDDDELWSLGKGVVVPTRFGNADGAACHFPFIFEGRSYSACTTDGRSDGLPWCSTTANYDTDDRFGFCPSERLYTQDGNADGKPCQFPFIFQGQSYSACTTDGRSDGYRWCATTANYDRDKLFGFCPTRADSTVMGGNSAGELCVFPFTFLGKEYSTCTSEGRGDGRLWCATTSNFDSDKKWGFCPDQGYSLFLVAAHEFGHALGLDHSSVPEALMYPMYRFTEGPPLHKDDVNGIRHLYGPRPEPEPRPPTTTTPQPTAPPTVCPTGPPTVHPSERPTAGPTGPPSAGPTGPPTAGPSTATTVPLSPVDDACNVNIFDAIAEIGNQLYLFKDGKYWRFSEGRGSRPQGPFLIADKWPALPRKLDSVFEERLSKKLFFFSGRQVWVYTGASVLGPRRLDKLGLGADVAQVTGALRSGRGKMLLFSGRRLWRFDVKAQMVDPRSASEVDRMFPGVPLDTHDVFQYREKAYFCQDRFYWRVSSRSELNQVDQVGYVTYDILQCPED
# 72 kDa type IV collagenase, sequence (P08253 whole entry): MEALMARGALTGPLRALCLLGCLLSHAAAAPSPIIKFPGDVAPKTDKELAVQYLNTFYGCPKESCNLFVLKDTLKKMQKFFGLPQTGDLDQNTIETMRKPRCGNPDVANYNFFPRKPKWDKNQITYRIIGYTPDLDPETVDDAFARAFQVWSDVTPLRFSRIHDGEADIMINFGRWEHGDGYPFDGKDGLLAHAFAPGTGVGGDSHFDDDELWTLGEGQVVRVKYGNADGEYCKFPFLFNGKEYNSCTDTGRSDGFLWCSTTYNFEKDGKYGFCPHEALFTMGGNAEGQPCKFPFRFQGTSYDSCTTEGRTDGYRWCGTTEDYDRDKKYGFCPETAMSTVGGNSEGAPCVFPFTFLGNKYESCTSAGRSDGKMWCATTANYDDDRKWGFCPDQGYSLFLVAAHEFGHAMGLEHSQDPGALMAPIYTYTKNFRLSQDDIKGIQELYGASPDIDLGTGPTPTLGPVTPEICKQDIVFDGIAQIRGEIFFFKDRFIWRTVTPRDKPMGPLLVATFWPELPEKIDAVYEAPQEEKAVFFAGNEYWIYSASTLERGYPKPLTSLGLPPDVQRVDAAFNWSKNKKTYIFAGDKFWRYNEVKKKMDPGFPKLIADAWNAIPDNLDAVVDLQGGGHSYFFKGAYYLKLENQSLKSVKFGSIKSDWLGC
# Neutrophil collagenase, sequence (P22894 whole entry): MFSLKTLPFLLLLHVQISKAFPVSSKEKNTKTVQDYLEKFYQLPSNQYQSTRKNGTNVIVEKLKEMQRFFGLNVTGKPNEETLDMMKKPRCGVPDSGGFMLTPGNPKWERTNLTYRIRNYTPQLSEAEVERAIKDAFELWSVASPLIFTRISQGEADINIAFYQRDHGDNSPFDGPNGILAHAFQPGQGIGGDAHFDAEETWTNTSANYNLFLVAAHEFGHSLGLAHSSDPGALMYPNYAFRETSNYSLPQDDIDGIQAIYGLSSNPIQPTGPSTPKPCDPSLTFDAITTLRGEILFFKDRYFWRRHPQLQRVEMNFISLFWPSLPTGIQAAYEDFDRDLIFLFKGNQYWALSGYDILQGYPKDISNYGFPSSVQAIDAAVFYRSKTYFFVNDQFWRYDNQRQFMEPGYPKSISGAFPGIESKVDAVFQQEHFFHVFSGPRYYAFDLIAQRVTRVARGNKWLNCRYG
compound,measurement,setting,value
NC(=O)C(Cc1c[nH]c2ccccc12)NC(=O)C(CCCc1ccccc1)CP(=O)(O)C(Cc1ccccc1)NC(=O)c1ccc2ccccc2n1 (configuration not stated),pKi,[1],8.38
same,pKi,[2],6.47
same,pKi,[3],6.43
same,pKi,[4],8.30
same,pKi,[5],7.89
same,pKi,[6],7.72
same,pKi,[7],7.22
